Measured values from ChEMBL document CHEMBL3108699, “Small azobenzene derivatives active against bacteria and fungi” (2013).
Values after ≈ are worked out from the molar mass of the structure shown. Active and inactive are the calls of the source. No cut-off for these calls is given here.

Key:
Candida albicans [1] = experiment: Induction of degradation of Candida albicans SC5314 biofilm at 20 ug/ml after 24 hrs by XTT assay relative to vehicle-treated control; assay type: functional, organism-based; details: in the assay text read “after 8 hrs” for “after 24 hrs”
Listeria monocytogenes = experiment: Antimicrobial activity against Listeria monocytogenes after 24 hrs by microbroth dilution method; assay type: functional; details: read-out: MIC100
Method in brief: (§1)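 Two-fold serial dilutions, six replicates each, inoculated with about 5 × 10^5 CFU/mL in cation-adjusted Mueller-Hinton broth 2. Incubated at 37 °C, 160 rpm, 24 h. OD600 taken at 0 and 24 h; T0 subtracted; % inhibition calculated relative to the bacteria-plus-broth control. MIC is the lowest concentration giving 100% inhibition.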

Candida albicans [2] = experiment: Antibiofilm activity against Candida albicans SC5314 at 8 to 60 ug/ml after 24 hrs by crystal violet staining method relative to control; assay type: functional, organism-based
Staphylococcus aureus [3] = experiment: Antimicrobial activity against Staphylococcus aureus A170 after 24 hrs by microbroth dilution method; assay type: functional; details: A170, 24 h, read-out: MIC100; method in brief: as §1
Candida albicans [4] = experiment: Antimicrobial activity against Candida albicans SC5314 after 24 hrs by microbroth dilution method; assay type: functional; details: SC5314, 24 h, read-out: MIC100
Method in brief: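 CLSI broth microdilution in RPMI 1640 (L-glutamine, no glucose or NaHCO3) buffered to pH 7.0 with 0.165 M MOPS. Two-fold serial dilutions inoculated with 2.5 × 10^3 yeast/mL and incubated at 35 °C for 24 h, using three plates. MIC read visually as the lowest concentration giving optically clear wells versus the drug-free control.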

Salmonella typhimurium = experiment: Antimicrobial activity against Salmonella typhimurium after 24 hrs by microbroth dilution method; assay type: functional, Salmonella enterica subsp. enterica serovar Typhimurium; details: Salmonella enterica, read-out: MIC100; method in brief: as §1
Staphylococcus aureus [5] = experiment: Induction of degradation of Staphylococcus aureus A170 biofilm at 50 ug/ml assessed as concentration required for complete degradation after 24 hrs by crystal violet staining method relative to control; assay type: functional; details: in the assay text read “after 8 hrs” for “after 24 hrs”
Staphylococcus aureus [6] = experiment: Antibiofilm activity against Staphylococcus aureus A170 at 30 ug/ml after 24 hrs by crystal violet staining method relative to control; assay type: functional, organism-based
Pseudomonas aeruginosa = experiment: Antimicrobial activity against Pseudomonas aeruginosa ATCC 27853 after 24 hrs by microbroth dilution method; assay type: functional; details: ATCC 27853, 24 h, read-out: MIC100; method in brief: as §1
Staphylococcus aureus [7] = experiment: Induction of degradation of Staphylococcus aureus A170 biofilm at 30 ug/ml after 24 hrs by crystal violet staining method relative to control; assay type: functional; details: in the assay text read “after 8 hrs” for “after 24 hrs”
Staphylococcus aureus [8] = experiment: Antibiofilm activity against Staphylococcus aureus A170 at 25 ug/ml after 24 hrs by crystal violet staining method relative to control; assay type: functional, organism-based
Candida albicans [9] = experiment: Antimicrobial activity against Candida albicans SC5314 assessed as inhibition of hyphae formation after 24 hrs by inverted microscopy; assay type: functional, organism-based
Method in brief: (§2)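 Stationary yeast cells at 6 × 10^6 cells/mL in pre-warmed hypha-inducing RPMI 1640 (2.5% fetal calf serum, 20 mM HEPES, 2 mM L-glutamine, 16 mM NaHCO3, pH 7.0). Compound at 1–50 […]. After 24 h at 37 °C, wells examined by inverted microscope for morphology and hyphae formation.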

Candida albicans [10] = experiment: Antimicrobial activity against Candida albicans SC5314 assessed as inhibition of germination at 10 ug/ml after 24 hrs by inverted microscopy; assay type: functional, organism-based; method in brief: as §2

Row | MIC (Listeria monocytogenes) [µg/mL] | MIC (Staphylococcus aureus [3]) [µg/mL] | MIC (Candida albicans [4]) [µg/mL] | MIC (Salmonella typhimurium) [µg/mL] | MIC (Pseudomonas aeruginosa) [µg/mL] | Compound | Activity (Candida albicans [1]) | Activity (Candida albicans [2]) | Activity (Staphylococcus aureus [5]) [µg/mL] | Activity (Staphylococcus aureus [6]) | Activity (Staphylococcus aureus [7]) [%] | Activity (Staphylococcus aureus [8]) | inhibition (Candida albicans [9]) | inhibition (Candida albicans [10])
1 | 25 (≈ 103 µM) | 20 (≈ 82.5 µM) | 17 (≈ 70.2 µM) | > 60 | > 60 | Cc1cc(/N=N/c2ccc(O)cc2)cc(C)c1O | Active | Active | 50 | Active | 40 |  |  | 
2 | > 60 | 25 (≈ 93.2 µM) | 15 (≈ 55.9 µM) | > 60 | > 60 | C=CCc1cc(/N=N/c2ccc(O)cc2)cc(C)c1O | Active | Active | 50 |  | >60 | Active |  | 
3 | 50 (≈ 206 µM) | 30 (≈ 124 µM) | 30 (≈ 124 µM) | > 60 | > 60 | CCc1cc(/N=N/c2ccc(O)cc2)ccc1O | Active | Active | 50 |  | >60 | Active |  | 
4 | 25 (≈ 98.3 µM) | 20 (≈ 78.7 µM) | 20 (≈ 78.7 µM) | > 60 | > 60 | C=CCc1cc(/N=N/c2ccc(O)cc2)ccc1O | Active | Active | 50 |  | >60 | Active |  | 
5 |  | 100 (≈ 438 µM) | > 128 | > 400 | > 400 | Oc1ccc(/C=C/c2cc(O)cc(O)c2)cc1 [RESVERATROL] |  |  |  |  |  |  |  | 
6 | 25 (≈ 97.5 µM) | 20 (≈ 78 µM) | 20 (≈ 78 µM) | > 60 | > 60 | CCCc1cc(/N=N/c2ccc(O)cc2)ccc1O | Active | Active | 50 |  | >60 | Active | Dose-dependent effect | Active
